In brackets after ≈: the same amount, converted by molar mass. Activity calls are given as the source filed them. The calls are words filed in the database; no cut-off is given here.
Experiments:
Enterococcus faecium [1] = assay: Antibacterial activity against vancomycin-resistant Enterococcus faecium ATCC 700221 after 18 hrs by agar dilution method; format: functional
Pseudomonas aeruginosa [2] = assay: Antibacterial activity against Pseudomonas aeruginosa PAO1 after 18 hrs by agar dilution method; format: functional; settings: PAO1, 18 h
Klebsiella pneumoniae [3] = assay: Antibacterial activity against extended-spectrum beta-lactamase-negative Klebsiella pneumoniae 7 after 18 hrs by agar dilution method; format: functional; settings: Klebsiella pneumoniae, 7, 18 h
Providencia rettgeri = assay: Antibacterial activity against Providencia rettgeri ATCC 31052 after 18 hrs by agar dilution method; format: functional; settings: ATCC 31052, 18 h
[4] = system: Stenotrophomonas maltophilia; assay: Antibacterial activity against Stenotrophomonas maltophilia ATCC 13636 after 18 hrs by agar dilution method; format: functional; settings: ATCC 13636, 18 h
Enterococcus faecium [5] = assay: Antibacterial activity against vancomycin-resistant Enterococcus faecium 12-1 after 18 hrs by agar dilution method; format: functional
Proteus vulgaris = assay: Antibacterial activity against Proteus vulgaris ATCC 29905 after 18 hrs by agar dilution method; format: functional; settings: ATCC 29905, 18 h
Klebsiella pneumoniae [6] = assay: Antibacterial activity against extended-spectrum beta-lactamase-positive Klebsiella pneumoniae 12-8 after 18 hrs by agar dilution method; format: functional; settings: 12-8, 18 h
HeLa = assay: Cytotoxicity against human HeLa cells after 48 hrs by SRB assay; format: functional, cell-based
Procedure, shortened: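 HeLa human cervical carcinoma cells obtained from ATCC. Cytotoxicity was read by sulforhodamine B staining following an earlier published protocol, with doxorubicin hydrochloride as positive control. Values are reported as IC50.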

Escherichia coli [7] = assay: Antibacterial activity against extended-spectrum beta-lactamase-negative Escherichia coli 12-14 after 18 hrs by agar dilution method; format: functional; settings: 12-14, 18 h
Citrobacter freundii = assay: Antibacterial activity against Citrobacter freundii ATCC 43864 after 18 hrs by agar dilution method; format: functional; settings: ATCC 43864, 18 h
Proteus mirabilis = assay: Antibacterial activity against Proteus mirabilis 12-6 after 18 hrs by agar dilution method; format: functional; settings: 12-6, 18 h
[8] = system: Staphylococcus epidermidis; assay: Antibacterial activity against methicillin-resistant Staphylococcus epidermidis 12-8 after 18 hrs by agar dilution method; format: functional
Escherichia coli [9] = assay: Antibacterial activity against extended-spectrum beta-lactamase-negative Escherichia coli ATCC 25922 after 18 hrs by agar dilution method; format: functional; settings: ATCC 25922, 18 h
Enterococcus faecalis [10] = assay: Antibacterial activity against vancomycin-resistant Enterococcus faecalis 09-9 after 18 hrs by agar dilution method; format: functional
Serratia marcescens = assay: Antibacterial activity against Serratia marcescens ATCC 21074 after 18 hrs by agar dilution method; format: functional; settings: ATCC 21074, 18 h
Escherichia coli [11] = assay: Antibacterial activity against extended-spectrum beta-lactamase-negative Escherichia coli 1515 after 18 hrs by agar dilution method; format: functional; settings: Escherichia coli, 1515, 18 h
Staphylococcus aureus [12] = assay: Antibacterial activity against methicillin-resistant Staphylococcus aureus ATCC 33591 after 18 hrs by agar dilution method; format: functional
Enterobacter cloacae = assay: Antibacterial activity against Enterobacter cloacae ATCC 43560 after 18 hrs by agar dilution method; format: functional; settings: ATCC 43560, 18 h
Escherichia coli [13] = assay: Antibacterial activity against extended-spectrum beta-lactamase-positive Escherichia coli 12-15 after 18 hrs by agar dilution method; format: functional; settings: 12-15, 18 h
Pseudomonas aeruginosa [14] = assay: Antibacterial activity against Pseudomonas aeruginosa 12-16 after 18 hrs by agar dilution method; format: functional; settings: 12-16, 18 h
Klebsiella pneumoniae [15] = assay: Antibacterial activity against NDM-1 positive Klebsiella pneumoniae ATCC BAA-2146 after 18 hrs by agar dilution method; format: functional; settings: ATCC BAA-2146, 18 h
Klebsiella aerogenes = assay: Antibacterial activity against Enterobacter aerogenes ATCC 13048 after 18 hrs by agar dilution method; format: functional; settings: ATCC 13048, 18 h
Candida albicans = assay: Antifungal activity against Candida albicans ATCC 10231 after 18 hrs by agar dilution method; format: functional; settings: ATCC 10231, 18 h
Enterococcus faecalis [16] = assay: Antibacterial activity against vancomycin-resistant Enterococcus faecalis ATCC 51299 after 18 hrs by agar dilution method; format: functional
[17] = system: Acinetobacter calcoaceticus; assay: Antibacterial activity against Acinetobacter calcoaceticus ATCC 19606 after 18 hrs by agar dilution method; format: functional; settings: ATCC 19606, 18 h
Staphylococcus aureus [18] = assay: Antibacterial activity against methicillin-resistant Staphylococcus aureus 12-33 after 18 hrs by agar dilution method; format: functional
Pseudomonas aeruginosa [19] = assay: Antibacterial activity against Pseudomonas aeruginosa ATCC 27853 after 18 hrs by agar dilution method; format: functional; settings: ATCC 27853, 18 h
Klebsiella pneumoniae [20] = assay: Antibacterial activity against extended-spectrum beta-lactamase-positive Klebsiella pneumoniae ATCC 700603 after 18 hrs by agar dilution method; format: functional; settings: Klebsiella pneumoniae, 700603, 18 h
Morganella morganii = assay: Antibacterial activity against Morganella morganii ATCC 25830 after 18 hrs by agar dilution method; format: functional; settings: ATCC 25830, 18 h
Klebsiella pneumoniae [21] = assay: Antibacterial activity against extended-spectrum beta-lactamase-negative Klebsiella pneumoniae 12-4 after 18 hrs by agar dilution method; format: functional; settings: 12-4, 18 h

SMILES	Activity (Enterococcus faecium [1])	MIC (Pseudomonas aeruginosa [2])	MIC (Klebsiella pneumoniae [3])	MIC (Providencia rettgeri)	MIC [4]	Activity (Enterococcus faecium [5])	MIC (Proteus vulgaris)	MIC (Klebsiella pneumoniae [6])	IC50 (HeLa)	MIC (Escherichia coli [7])	MIC (Citrobacter freundii)	MIC (Proteus mirabilis)	Activity [8]	MIC (Escherichia coli [9])	Activity (Enterococcus faecalis [10])	MIC (Serratia marcescens)	MIC (Escherichia coli [11])	Activity (Staphylococcus aureus [12])	MIC (Enterobacter cloacae)	MIC (Escherichia coli [13])	further results
CNC(=N)NCCC/C=C/CCC[C@H](C)C[C@H](C)[C@@H](O)[C@@H](C)/C=C/C=C/[C@@H](O)[C@@H](C)[C@H](O)C[C@@H](O)C[C@H](O)C[C@@H](O)C[C@H](O)[C@@H](O)C(O)C[C@@H](O)[C@@H](C)CC[C@H](O)[C@@H](C)[C@@H](O)C[C@@H](O)[C@@H](C)/C=C/[C@@H](O)[C@@H](C)C(=O)O (stereo partly drawn)	Active	> 64 µg/mL	> 64 µg/mL	> 64 µg/mL	> 64 µg/mL	Active	> 64 µg/mL	> 64 µg/mL	> 10 µM	> 64 µg/mL	> 64 µg/mL	> 64 µg/mL	Active	> 64 µg/mL	Active	> 64 µg/mL	> 64 µg/mL	Active	> 64 µg/mL	> 64 µg/mL	MIC (Pseudomonas aeruginosa [14]): > 64 µg/mL; MIC (Klebsiella pneumoniae [15]): > 64 µg/mL; MIC (Klebsiella aerogenes): > 64 µg/mL; MIC (Candida albicans): 8 to 32 µg/mL (≈ 7.43 to 29.7 µM); Activity (Enterococcus faecalis [16]): Active; MIC [17]: > 64 µg/mL; Activity (Staphylococcus aureus [18]): Active; MIC (Pseudomonas aeruginosa [19]): > 64 µg/mL; MIC (Klebsiella pneumoniae [20]): > 64 µg/mL; MIC (Morganella morganii): > 64 µg/mL; MIC (Klebsiella pneumoniae [21]): > 64 µg/mL
CNC(=N)NCCC/C=C/CCC[C@H](C)C[C@H](C)[C@H]1OC(=O)[C@H](C)[C@H](O)/C=C/[C@H](C)[C@H](O)C[C@H](O)[C@H](C)[C@@H](O)CC[C@H](C)[C@H](O)C[C@]2(OC)O[C@H](C[C@@H](OC(=O)CC(=O)O)C[C@H](O)C[C@@H](O)[C@H](C)[C@H](O)/C=C/C=C/[C@@H]1C)C[C@H](O)[C@H]2O	Active	> 64 µg/mL	> 64 µg/mL	> 64 µg/mL	> 64 µg/mL	Active	> 64 µg/mL	> 64 µg/mL	3 to 9 µM	> 64 µg/mL	> 64 µg/mL	> 64 µg/mL	Active	> 64 µg/mL	Active	> 64 µg/mL	> 64 µg/mL	Active	> 64 µg/mL	> 64 µg/mL	MIC (Pseudomonas aeruginosa [14]): > 64 µg/mL; MIC (Klebsiella pneumoniae [15]): > 64 µg/mL; MIC (Klebsiella aerogenes): > 64 µg/mL; MIC (Candida albicans): 8 to 32 µg/mL (≈ 6.92 to 27.7 µM); Activity (Enterococcus faecalis [16]): Active; MIC [17]: > 64 µg/mL; Activity (Staphylococcus aureus [18]): Active; MIC (Pseudomonas aeruginosa [19]): > 64 µg/mL; MIC (Klebsiella pneumoniae [20]): > 64 µg/mL; MIC (Morganella morganii): > 64 µg/mL; MIC (Klebsiella pneumoniae [21]): > 64 µg/mL
CNC(=N)NCCC/C=C/CCC[C@H](C)C[C@H](C)[C@H]1OC(=O)[C@H](C)[C@H](O)/C=C/[C@H](C)[C@H](O)C[C@H](O)[C@H](C)[C@@H](O)CC[C@H](C)[C@H](O)C[C@]2(O)O[C@H](C[C@@H](O)C[C@H](OC(=O)CC(=O)O)C[C@@H](O)[C@H](C)[C@H](O)/C=C/C=C/[C@@H]1C)C[C@H](OC(=O)CC(=O)O)[C@H]2O	Active	> 64 µg/mL	> 64 µg/mL	> 64 µg/mL	> 64 µg/mL	Active	> 64 µg/mL	> 64 µg/mL	> 10 µM	> 64 µg/mL	> 64 µg/mL	> 64 µg/mL	Active	> 64 µg/mL	Active	> 64 µg/mL	> 64 µg/mL	Active	> 64 µg/mL	> 64 µg/mL	MIC (Pseudomonas aeruginosa [14]): > 64 µg/mL; MIC (Klebsiella pneumoniae [15]): > 64 µg/mL; MIC (Klebsiella aerogenes): > 64 µg/mL; MIC (Candida albicans): 8 to 32 µg/mL (≈ 6.51 to 26 µM); Activity (Enterococcus faecalis [16]): Active; MIC [17]: > 64 µg/mL; Activity (Staphylococcus aureus [18]): Active; MIC (Pseudomonas aeruginosa [19]): > 64 µg/mL; MIC (Klebsiella pneumoniae [20]): > 64 µg/mL; MIC (Morganella morganii): > 64 µg/mL; MIC (Klebsiella pneumoniae [21]): > 64 µg/mL

Source: ChEMBL document CHEMBL4130613, “Identification and Proposed Relative and Absolute Configurations of Niphimycins C-E from the Marine-Derived Streptomyces sp. IMB7-145 by Genomic Analysis” (J Nat Prod, 2018)
